Experiment [1] deals with Trypanosoma cruzi. Briefly: Antitrypanosomal activity against Trypanosoma cruzi MF assessed as trypomastigote viability at >100 uM by MTT assay relative to control.
The subject of experiment [2] is Trypanosoma cruzi. As to the kind of experiment: Effect on oxygen uptake per mg of protein in Trypanosoma cruzi Tulahuen epimastigotes relative to control. On the set-up: concentration or dose not given beside the values. Format: functional. An outline of the steps:
(§1)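 Tulahuen epimastigotes were harvested on day 4 or 5 (500g, 10 min), washed and resuspended in 0.05 M sodium phosphate buffer pH 7.4 (0.107 M NaCl, 0.05 M KH2PO4). Respiration was measured polarographically with a Clark electrode as nanoatoms-gram O/min/mg protein, as % of control. Redox cycling was measured with 20 mM KCN, as % of KCN control. Values are means of three experiments.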

In experiment [3] the test system is Trypanosoma cruzi. As to the kind of experiment: Effect on oxygen redox cycling in Trypanosoma cruzi Tulahuen assessed as oxygen consumption per mg of protein relative to control. It is filed as functional. The arrangement: concentration or dose not given beside the values. An outline of the steps: as §1
Experiment [4] has as its system Trypanosoma cruzi. Briefly: Growth inhibition of Trypanosoma cruzi Tulahuen epimastigotes assessed as drug level causing decrease in growth constant. Format: functional, organism-based. An outline of the steps: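 Tulahuen epimastigotes were seeded at 3 × 10^6/mL in Diamond's medium with 4 µM hemin, 5% FBS and penicillin/streptomycin at 28 °C. Drugs were added in DMSO (1% final) at several concentrations, in triplicate. Growth was followed daily for 10 days by nephelometry and fitted to first-order kinetics to give the growth constant k. ICk50 is the concentration lowering k by 50%.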

Experiment [5] relates to Trypanosoma cruzi. Briefly: Antitrypanosomal activity against Trypanosoma cruzi MF assessed as trypomastigote viability at 1.93 uM by MTT assay relative to control.
Experiment [6] concerns Trypanosoma cruzi. As to the kind of experiment: Antitrypanosomal activity against Trypanosoma cruzi MF assessed as trypomastigote viability at 20.1 uM by MTT assay relative to control.
The subject of experiment [7] is Trypanosoma cruzi. As to the kind of experiment: Antitrypanosomal activity against Trypanosoma cruzi MF assessed as trypomastigote viability at 38.1 uM by MTT assay relative to control.
Experiment [8] relates to Trypanosoma cruzi. Briefly: Antitrypanosomal activity against Trypanosoma cruzi MF assessed as viability at 3.75 uM by MTT assay relative to control.
Experiment [9] has as its system Trypanosoma cruzi. As to the kind of experiment: Antitrypanosomal activity against Trypanosoma cruzi MF assessed as trypomastigote viability at 24.5 uM by MTT assay relative to control.
Experiment [10] has as its system Trypanosoma cruzi. Briefly: Antitrypanosomal activity against Trypanosoma cruzi MF assessed as trypomastigote viability at 22.2 uM by MTT assay relative to control.
For experiment [11], the system named is Trypanosoma cruzi. As to the kind of experiment: Antitrypanosomal activity against Trypanosoma cruzi MF assessed as trypomastigote viability at 0.19 uM by MTT assay relative to control.
The subject of experiment [12] is Trypanosoma cruzi. As to the kind of experiment: Antitrypanosomal activity against Trypanosoma cruzi MF assessed as trypomastigote viability at 31.3 uM by MTT assay relative to control.
In experiment [13] the test system is Trypanosoma cruzi. As to the kind of experiment: Antitrypanosomal activity against Trypanosoma cruzi MF assessed as trypomastigote viability at 24.7 uM by MTT assay relative to control.

Turning to `CC(C)(O)CCC1=C(O)C(=O)c2ccccc2C1=O`, the results for the Activity with Trypanosoma cruzi [1], in the experiment on Trypanosoma cruzi [2] and with Trypanosoma cruzi [3] were 112.6%, 125% and 109%, respectively. Also, the IC50 in the experiment on Trypanosoma cruzi [4] is more than 100 µM.

For the compound `CC(=O)CCC1=C(O)C(=O)c2ccccc2C1=O`, the Activity in the experiment on Trypanosoma cruzi [2] turned out to be 100.6%; with Trypanosoma cruzi [3] it was 100%. Moreover, the IC50 in the experiment with Trypanosoma cruzi [4] was 35.2 µM.

Regarding `CC1CCC2=C(O1)c1ccccc1C(=O)C2=O` (stereo not given), the Activity in the experiment on Trypanosoma cruzi [2] came to 100.6%; in the experiment on Trypanosoma cruzi [3], 100%; in the experiment on Trypanosoma cruzi [5], 40.3%. Moreover, the IC50 in the experiment with Trypanosoma cruzi [4] turned out to be 1.93 µM.

As for `CC1(C)C=CC2=C(O1)C(=O)c1ncccc1C2=O`, the Activity with Trypanosoma cruzi [6] is recorded as 44.8%; with Trypanosoma cruzi [2] it was 243.3%; in the experiment with Trypanosoma cruzi [3] it was 254%. The IC50 in the experiment with Trypanosoma cruzi [4] worked out at 20.1 µM.

On to `COc1cccc2c1C(=O)C1=C(C=CC(C)(C)O1)C2=O`, for which the Activity in the experiment on Trypanosoma cruzi [2] is given as 100.2%; with Trypanosoma cruzi [3], 100%; in the experiment with Trypanosoma cruzi [7] it was 26.7%. The IC50 in the experiment with Trypanosoma cruzi [4] was 38.1 µM.

`CC1(C)OC2=C(CC1O)C(=O)C(=O)c1ccccc12` (stereo not given): the Activity was 96.8% in the experiment with Trypanosoma cruzi [2], 100% with Trypanosoma cruzi [3] and 30.4% with Trypanosoma cruzi [8]. The IC50 with Trypanosoma cruzi [4] amounted to 3.75 µM.

In the case of `CC1CC(c2ccccc2)C2=C(O1)C(=O)c1ccccc1C2=O` (stereo not given), the Activity is on record as 95.4% in the experiment on Trypanosoma cruzi [2] and 96% with Trypanosoma cruzi [3]. Further, the IC50 with Trypanosoma cruzi [4] was 26.2 µM.

On to `CC1CCC2=C(O1)C(=O)c1ccccc1C2=O` (stereo not given), for which the Activity with Trypanosoma cruzi [2] was found to be 138.8%; in the experiment with Trypanosoma cruzi [9], 15.6%; in the experiment on Trypanosoma cruzi [3], 173%. Further, in the experiment on Trypanosoma cruzi [4], the IC50 was determined as 24.5 µM.

Turning to `CC(=O)OC1CC(C)(C)OC2=C1C(=O)c1ccccc1C2=O` (stereo not given), the Activity with Trypanosoma cruzi [10] turned out to be 32.9%; in the experiment on Trypanosoma cruzi [2], 135.5%; in the experiment on Trypanosoma cruzi [3], 168%. The IC50 with Trypanosoma cruzi [4] turned out to be 22.2 µM.

Consider `CC(=O)CC1CCC2=C(O1)C(=O)c1ccccc1C2=O` (stereo not given), for which the Activity with Trypanosoma cruzi [2] was determined as 142.5%; in the experiment with Trypanosoma cruzi [3], 168%. The IC50 in the experiment on Trypanosoma cruzi [4] is 36.3 µM.

For the compound `CC1(C)CC(O)C2=C(O1)C(=O)c1ncccc1C2=O` (stereo not given), the Activity in the experiment with Trypanosoma cruzi [11] was 8.8%; in the experiment on Trypanosoma cruzi [2] it was 33.2%; in the experiment on Trypanosoma cruzi [3], 55%. Also, the 50% inhibitory concentration (IC50) in the experiment on Trypanosoma cruzi [4] stood at 0.19 µM.

Consider `O=C(Cn1ccnc1[N+](=O)[O-])NCc1ccccc1` [BENZNIDAZOLE], for which the Activity in the experiment with Trypanosoma cruzi [2] stood at 57.8%; in the experiment on Trypanosoma cruzi [3], 82%. Besides, the IC50 with Trypanosoma cruzi [4] came to 20.6 µM.

In the case of `CC(C)=CCC1=C(O)C(=O)c2ccccc2C1=O` [LAPACHOL], the Activity in the experiment with Trypanosoma cruzi [2] was determined as 51.8%; in the experiment with Trypanosoma cruzi [12] it was 41.7%; in the experiment with Trypanosoma cruzi [3], 82%. Moreover, the IC50 in the experiment on Trypanosoma cruzi [4] came out at 31.3 µM.

Consider `CC1(C)CCC2=C(O1)c1ccccc1C(=O)C2=O` [LAPACHONE], for which the Activity with Trypanosoma cruzi [2] is on record as 107.5%; in the experiment on Trypanosoma cruzi [3], 100%; with Trypanosoma cruzi [13] it was 2.9%. Also, the IC50 with Trypanosoma cruzi [4] is 24.7 µM.

As for `CC1CS(=O)(=O)CCN1/N=C/c1ccc([N+](=O)[O-])o1` (stereo not given) [NIFURTIMOX], the Activity is on record as 120.4% in the experiment on Trypanosoma cruzi [2] and 113% in the experiment with Trypanosoma cruzi [3]. The IC50 with Trypanosoma cruzi [4] was found to be 9.5 µM.

The values are drawn from ChEMBL document CHEMBL1143992, “Trypanosoma cruzi: activities of lapachol and alpha- and beta-lapachone derivatives against epimastigote and trypomastigote forms” (Bioorg Med Chem, 2008).
